According to ChEMBL document CHEMBL2177002, “Antifungal spectrum, in vivo efficacy, and structure-activity relationship of ilicicolin h” (ACS Med Chem Lett, 2012):
Values after ≈ are worked out from the molar mass of the structure shown. Active and inactive are the calls of the source. No cut-off for these calls is given here.

Experiments:
[1] = tested on: Aspergillus fumigatus; assay: Antifungal activity against Aspergillus fumigatus MF 5668 after 24 hrs by NCCLS broth microdilution method; assay type: functional; details: MF 5668, 24 h
[2] = tested on: Candida albicans; assay: Antifungal activity against Candida albicans MY 1055 infected in DBA/2 mouse assessed as reduction in kidney fungal burden administered as po bid for 2 days post infection measured after 4 days; assay type: functional; details: MY 1055, Kidney
Procedure, shortened: (§1)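 DBA/2 mice infected intravenously with 5.4 × 10⁴ cfu of C. albicans MY1055. Dosed orally twice daily for 2 days in 10% aqueous DMSO at 50, 25, 12.5 and 6.25 mg/kg. Kidney Candida burden determined 4 days after infection and compared with vehicle-treated controls by Excel t test (p < 0.05). ED90 is the dose giving 90% reduction of kidney C. albicans.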

[3] = tested on: Cryptococcus neoformans; assay: Antifungal activity against Cryptococcus neoformans MY 2061 after 40 hrs by NCCLS broth microdilution method; assay type: functional; details: MY 2061, 40 h
[4] = tested on: Cryptococcus neoformans; assay: Antifungal activity against Cryptococcus neoformans H 99 after 40 hrs by NCCLS broth microdilution method; assay type: functional; details: H 99, 40 h
[5] = Inhibition of Saccharomyces cerevisiae MY 2141 electron transport protein complex 1/3 using NADH as substrate assessed as decrease in oxygen consumption measured for 3 mins
[6] = tested on: Pichia kudriavzevii; assay: Antifungal activity against Candida krusei CLY 549 after 24 hrs by NCCLS broth microdilution method; assay type: functional; details: CLY 549, 24 h
[7] = tested on: Nakaseomyces glabratus; assay: Antifungal activity against Candida glabrata CLY 574 after 24 hrs by NCCLS broth microdilution method; assay type: functional; details: CLY 574, 24 h
[8] = tested on: Candida albicans; assay: Ratio of MIC for Candida albicans 14 harboring cytochrome b G37S mutant to MIC for wild type Candida albicans; assay type: functional
[9] = tested on: Candida albicans; assay: Ratio of MIC for Candida albicans 9 harboring cytochrome b G37D mutant to MIC for wild type Candida albicans; assay type: functional
[10] = tested on: Saccharomyces cerevisiae; assay: Antifungal activity against Saccharomyces cerevisiae MY 2141 assessed as inhibition of whole cell oxygen consumption at 0.003 ug/mL after 15 mins; assay type: functional; details: MY 2141, 0.25 h
[11] = Inhibition of Saccharomyces cerevisiae MY 2141 NADH:cytochrome c oxidoreductase
[12] = tested on: Candida albicans; assay: Antifungal activity against Candida albicans MY 1055 after 24 hrs by NCCLS broth microdilution method; assay type: functional; details: MY 1055, 24 h
[13] = tested on: Candida tropicalis; assay: Antifungal activity against Candida tropicalis MY 1012 after 40 hrs by NCCLS broth microdilution method; assay type: functional; details: MY 1012, 40 h
[14] = Inhibition of rhesus monkey liver NADH:cytochrome c oxidoreductase; design: species or system Macaca mulatta
[15] = tested on: Candida albicans; assay: Ratio of MIC for Candida albicans 11 harboring cytochrome b G37C mutant to MIC for wild type Candida albicans; assay type: functional
[16] = Clearance in mouse; assay type: ADME, organism-based; details: in vivo
[17] = tested on: Candida albicans; assay: Antifungal activity against Candida albicans MY 1055 infected in DBA/2 mouse assessed as reduction in kidney fungal burden at 50 mg/kg, po bid administered 2 days post infection measured after 4 days relative to vehicle-treated control; assay type: functional, organism-based; design: dose 50 mg/kg; procedure, shortened: as §1
[18] = tested on: Meyerozyma guilliermondii; assay: Antifungal activity against Candida guilliermondii CLY 346 after 24 hrs by NCCLS broth microdilution method; assay type: functional; details: CLY 346, 24 h
[19] = tested on: Candida albicans; assay: Antifungal activity against Candida albicans after 24 hrs by NCCLS broth microdilution method in presence of 10% mouse plasma; assay type: functional
[20] = tested on: Cryptococcus neoformans; assay: Antifungal activity against Cryptococcus neoformans MY 2061 infected in DBA/2 mouse assessed as reduction in spleen fungal burden at 50 mg/kg, po bid; assay type: functional, organism-based; design: dose 50 mg/kg
Procedure, shortened: (§2)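 Mice with disseminated C. neoformans MY2061 infection (8 × 10⁵ cfu/mouse). Dosed twice daily at 100 or 50 mg/kg, oral or intraperitoneal, in 5% aqueous DMSO. Spleen burden measured as log cfu/g of spleen and compared by Excel t test (p < 0.05).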

[21] = tested on: Meyerozyma guilliermondii; assay: Antifungal activity against Candida guilliermondii CLY 308 after 24 hrs by NCCLS broth microdilution method; assay type: functional; details: CLY 308, 24 h
[22] = tested on: Candida albicans; assay: Antifungal activity against Candida albicans MY 1055 in glucose-based medium after 24 hrs by NCCLS broth microdilution method; assay type: functional; details: MY 1055, 24 h
[23] = tested on: Candida albicans; assay: Antifungal activity against Candida albicans MY 1055 infected in DBA/2 mouse assessed as reduction in kidney fungal burden at 25 to 50 mg/kg, iv tid after 24 hrs; assay type: functional, organism-based
Procedure, shortened: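 Abbreviated 24 h version of the disseminated C. albicans kidney-burden model in mice. Dosing intravenous, thrice daily, at total doses of 50 or 25 mg/kg/day. Kidney burden compared with controls by Excel t test (p < 0.05). ED90 expressed as mg/kg/day.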

[24] = tested on: Saccharomyces cerevisiae; assay: Antifungal activity against Saccharomyces cerevisiae MY 2141 in glycerol-based medium after 24 hrs by NCCLS broth microdilution method; assay type: functional; details: MY 2141, 24 h
[25] = tested on: Candida albicans; assay: Ratio of MIC for Candida albicans 1 harboring cytochrome b G37C mutant to MIC for wild type Candida albicans; assay type: functional
[26] = Selectivity ratio of IC50 for bovine NADH:cytochrome c oxidoreductase to IC50 for Saccharomyces cerevisiae MY 2141 NADH:cytochrome c oxidoreductase
[27] = tested on: Candida albicans; assay: Antifungal activity against Candida albicans SC 53124 after 24 hrs by NCCLS broth microdilution method; assay type: functional; details: SC 53124, 24 h
[28] = Inhibition of Saccharomyces cerevisiae MY 2141 electron transport protein complex 1/3 using glycerol-3-phosphate as substrate assessed as decrease in oxygen consumption measured for 3 mins
[29] = tested on: Candida albicans; assay: Ratio of MIC for Candida albicans 10 harboring cytochrome b S20I mutant to MIC for wild type Candida albicans; assay type: functional
[30] = Inhibition of rat liver NADH:cytochrome c oxidoreductase
[31] = Inhibition of Saccharomyces cerevisiae MY 2141 electron transport protein complex 4 using ascorbate/TMPD as substrate assessed as decrease in oxygen consumption measured for 3 mins
[32] = tested on: Candida albicans; assay: Ratio of MIC for Candida albicans 5 harboring cytochrome b G37D mutant to MIC for wild type Candida albicans; assay type: functional
[33] = tested on: Candida albicans; assay: Ratio of MIC for Candida albicans 4 harboring cytochrome b G37S mutant to MIC for wild type Candida albicans; assay type: functional
[34] = tested on: Aspergillus flavus; assay: Antifungal activity against Aspergillus flavus MF 383 after 24 hrs by NCCLS broth microdilution method; assay type: functional, organism-based
[35] = tested on: Cryptococcus neoformans; assay: Antifungal activity against Cryptococcus neoformans MY 2061 infected in DBA/2 mouse assessed as reduction in spleen fungal burden at 100 mg/kg, ip bid; assay type: functional, organism-based; design: dose 100 mg/kg; procedure, shortened: as §2
[36] = Inhibition of Candida albicans MY 1055 NADH:cytochrome c oxidoreductase; details: read-out: IC50
[37] = tested on: Saccharomyces cerevisiae; assay: Antifungal activity against Saccharomyces cerevisiae MY 2141 in glucose-based medium after 24 hrs by NCCLS broth microdilution method; assay type: functional; details: MY 2141, 24 h
[38] = tested on: Candida albicans; assay: Ratio of MIC for Candida albicans 7 harboring cytochrome b G37D mutant to MIC for wild type Candida albicans; assay type: functional
[39] = tested on: Candida albicans; assay: Ratio of MIC for Candida albicans 5 harboring cytochrome b G37S mutant to MIC for wild type Candida albicans; assay type: functional
[40] = tested on: Clavispora lusitaniae; assay: Antifungal activity against Candida lusitaniae MY 1396 after 24 hrs by NCCLS broth microdilution method; assay type: functional; details: MY 1396, 24 h
[41] = tested on: Candida albicans; assay: Ratio of MIC for Candida albicans 6 harboring cytochrome b G37S mutant to MIC for wild type Candida albicans; assay type: functional

Compound: C/C=C/[C@@H]1[C@H]2C[C@@H](C)CC[C@@H]2C(C)=C[C@H]1C(=O)c1c(O)c(-c2ccc(O)cc2)c[nH]c1=O [ILICICOLIN H]
- MIC [1]: 0.08 µg/mL (≈ 0.185 µM)
- ED90 [2]: 15.4 mg/kg
- MIC [3]: 0.1 µg/mL (≈ 0.231 µM)
- MIC [4]: 0.1 µg/mL (≈ 0.231 µM)
- IC50 [5]: 0.08 µg/mL (≈ 0.185 µM)
- MIC [6]: 0.01 µg/mL (≈ 0.0231 µM)
- MIC [7]: 0.01 µg/mL (≈ 0.0231 µM)
- Ratio [8]: 250
- Ratio [9]: 250
- inhibition at 0.003 µg/mL [10]: 100%
- IC50 [11]: 2.31 nM
- MIC [12]: 0.04 µg/mL (≈ 0.0923 µM)
- MIC [13]: 0.01 µg/mL (≈ 0.0231 µM)
- IC50 [14]: 0.5 µg/mL (≈ 1.15 µM)
- Ratio [15]: 250
- clearance [16]: 16 mL/min/kg
- Activity [17]: Active
- MIC [18]: 0.01 µg/mL (≈ 0.0231 µM)
- MIC [19]: > 1 µg/mL
- Activity [20]: Active
- MIC [21]: 0.01 µg/mL (≈ 0.0231 µM)
- MIC [22]: > 50 µg/mL
- Activity [23]: Active
- MIC [24]: 0.012 µg/mL (≈ 0.0277 µM)
- Ratio [25]: 250
- Ratio IC50 [26]: > 70
- MIC [27]: 0.01 µg/mL (≈ 0.0231 µM)
- IC50 [28]: 0.02 µg/mL (≈ 0.0461 µM)
- Ratio [29]: 250
- IC50 [30]: 1.5 µg/mL (≈ 3.46 µM)
- IC50 [31]: > 10 µg/mL
- Ratio [32]: 250
- Ratio [33]: 250
- Activity [34]: inactive
- Activity [35]: Active
- IC50 [36]: 1.85 nM
- MIC [37]: > 50 µg/mL
- Ratio [38]: 250
- Ratio [39]: 250
- MIC [40]: 0.01 µg/mL (≈ 0.0231 µM)
- Ratio [41]: 250
